Here are results for one molecule from publication PMC10558795 (Redox Biology, 2023).

One data set relates to KYSE70 cells. Put plainly: High-content cytotoxicity screen. The format is cell-based, human. Conditions: Homo sapiens, KYSE-70, 72 h, read-out: Cell proliferation (IC50, μM). The procedure, abridged: (§1)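 Cells were seeded at 1200/well in 384-well plates and cultured overnight. Test compound was added at […] serial dilution from 10 µM, in triplicate, for 3 days. Controls were 0.1% DMSO (negative), 30 µM benzethonium chloride and 0.1% Triton X-100 added just before staining (positive). Cells were stained with 0.5 µg/ml Hoechst and 100 nM YOYO1, four 4× images per well. Normalized total-cell and dead-cell percentages were fitted for IC₅₀.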

For the next data set, the system named is KYSE180 cells. Put plainly: High-content cytotoxicity screen. The format is cell-based, human. To be noted: Homo sapiens, KYSE-180, 72 h, read-out: Cell proliferation (IC50, μM). An outline of the steps: as §1
In data set [1] the test system is NFE2L2 mRNA and NRF2 target genes. Description: qPCR of NFE2L2 mRNA and NRF2 target genes. The data set is classed as cell-based, human. An outline of the steps: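 Gene expression quantified by real-time PCR using gene-specific primers and TaqMan probes on a 96-well real-time PCR system.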
In data set [2] the test system is NRF2 expression in NRF2^WT-KYSE450 cells. Description: NRF2 expression in KYSE450 cells. The format is cell-based, human. An outline of the steps:
(§2)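 Nuclear and cytosolic fractions prepared with an extraction kit, or whole-cell lysates in RIPA buffer. Proteins separated by SDS-PAGE, transferred to nitrocellulose, blocked and probed with primary antibody overnight at 4 °C. Chemiluminescence detected on film and quantified by densitometry; band data as mean ± SD, Student's t-test.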

The subject of a further data set is STAT3. Put plainly: pSTAT3 and STAT3 expression in KYSE70 cells. Conditions: up to 10 μM. The data set is classed as cell-based, human. An outline of the steps:
as §2

For data set [3], the target named is NRF2 ubiquitination (KYSE70) (Homo sapiens, UniProt Q16236, W24C). Description: NRF2-IP and ubiquitin western blotting in KYSE70 cells. The data set is classed as cell-based. To be noted: NRF2^Mut-KYSE70; PYR 10 μM, MIT 20 nM; presence or absence of MG132. An outline of the steps: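 Cells treated with test compound, then with or without MG132 (10 μM), lysed in RIPA buffer. Lysate precleared on protein G agarose 1 h at 4 °C, then incubated with 1 μg anti-NRF2 antibody overnight at 4 °C with rotation. Immunocomplexes captured on protein G agarose 1.5 h at 4 °C, washed, boiled in 2X SDS loading buffer at 95 °C for 5 min, and immunoblotted for ubiquitin.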
NRF2 ubiquitination (KYSE70), sequence (Q16236 whole entry W24C): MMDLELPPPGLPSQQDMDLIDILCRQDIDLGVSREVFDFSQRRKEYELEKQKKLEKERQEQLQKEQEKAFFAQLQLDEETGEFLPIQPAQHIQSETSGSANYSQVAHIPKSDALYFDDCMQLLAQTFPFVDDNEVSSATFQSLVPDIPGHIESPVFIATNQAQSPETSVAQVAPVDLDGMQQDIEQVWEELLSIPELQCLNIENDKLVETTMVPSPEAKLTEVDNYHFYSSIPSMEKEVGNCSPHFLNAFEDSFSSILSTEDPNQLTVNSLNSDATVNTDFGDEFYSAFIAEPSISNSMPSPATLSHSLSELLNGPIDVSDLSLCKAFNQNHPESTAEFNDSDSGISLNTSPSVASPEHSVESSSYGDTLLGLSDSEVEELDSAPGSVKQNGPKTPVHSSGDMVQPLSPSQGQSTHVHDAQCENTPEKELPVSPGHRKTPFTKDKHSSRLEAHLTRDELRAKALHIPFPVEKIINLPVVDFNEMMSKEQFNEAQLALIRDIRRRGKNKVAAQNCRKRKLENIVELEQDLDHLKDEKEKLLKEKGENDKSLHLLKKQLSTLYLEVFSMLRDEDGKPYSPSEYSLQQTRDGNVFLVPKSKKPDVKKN

The subject of data set [4] is Sox2CreER;LSL-Nrf2^E79Q/+ mice. Put plainly: Therapeutic effect on the NRF2^high esophageal phenotype in Sox2CreER. The format is in vivo, mouse. An outline of the steps:
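Sox2CreER;LSL-Nrf2^E79Q/+ mice induced with tamoxifen (75 mg/kg/day i.p., 5 days), then given oral test compound in N-methyl-2-pyrrolidone:PEG300 (1:9). Part of forestomach resected at Week 1; rest of forestomach and esophageal epithelium taken at Week 3 sacrifice, with BrdU 50 mg/kg i.p. 2 h before. Analysis by Western blotting, H&E, and IHC (DAB, no-primary-antibody controls).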

The mark [5] stands for this setting: PYR given after tamoxifen induction.

For `CCc1nc(N)nc(N)c1-c1ccc(Cl)cc1` [PYR, Pyrimethamine], the IC50 with KYSE70 cells was > 10 µM. For the same molecule, in the data set on KYSE180 cells, the IC50 was > 10 µM. The “NFE2L2 mRNA and NRF2 target genes (AKR1B10, AKR1C2, AKR1C3, PGD, SLC7A11, TKT) by qPCR” value in data set [1] is “downregulation”. Also, the NRF2 expression result in data set [2] is given as “upregulated NRF2 expression”. Also, the “pSTAT3 and STAT3 expression” value in the data set on STAT3 is listed as “did not significantly inhibit”. Besides, the NRF2 ubiquitination entry in data set [3] is “promoted NRF2 ubiquitination”. Moreover, in data set [4] (30 mg/kg/day, p.o.), the “NRF2^high esophageal phenotype” value is given as “effectively inhibited” and the Toxicity entry was “no observed toxicity”. Moreover, in data set [4] (setting [5]), the “Expression of NRF2 and its target genes (HMOX1 and AKR1C3) in the esophageal epithelium” value is listed as “significantly inhibited the expression”; the “NQO1, GCLC and GCLM expression in the esophageal epithelium” value is reported as “inhibited, yet without statistical significance”; the “NRF2 expression in the forestomach” value is “significantly inhibited”.
